Source: ChEMBL document CHEMBL5260843 (J Med Chem, 2019)
Activity calls are given as the source filed them. The rule behind the calls is not given here.

Tests used:
[1] = Metabolic stability in human liver microsomes assessed as intrinsic clearance; format: ADME, Microsome; conditions: read-out: CLH
[2] = biological target: DCN1-like protein 1/NEDD8-conjugating enzyme Ubc12 (Homo sapiens, UniProt Q96GG9); test: Inhibition of GST-tagged DCN1 PONY domain (unknown origin)/human N-terminal acetylated UBC12 (1 to 12 residues) protein-protein interaction incubated for 1 hr by HTRF analysis; format: protein assay
DCN1-like protein 1/NEDD8-conjugating enzyme Ubc12, sequence (Q96GG9 whole entry, the tested form may be a part): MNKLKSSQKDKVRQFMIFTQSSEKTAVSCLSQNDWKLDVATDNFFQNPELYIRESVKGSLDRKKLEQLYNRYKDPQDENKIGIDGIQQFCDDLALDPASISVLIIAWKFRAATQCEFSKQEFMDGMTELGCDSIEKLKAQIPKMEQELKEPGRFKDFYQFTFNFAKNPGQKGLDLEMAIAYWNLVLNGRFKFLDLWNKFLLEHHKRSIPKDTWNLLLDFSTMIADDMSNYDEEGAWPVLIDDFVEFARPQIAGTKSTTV
DCN1-like protein 1/NEDD8-conjugating enzyme Ubc12, sequence (P61081 whole entry, further chain, the tested form may be a part): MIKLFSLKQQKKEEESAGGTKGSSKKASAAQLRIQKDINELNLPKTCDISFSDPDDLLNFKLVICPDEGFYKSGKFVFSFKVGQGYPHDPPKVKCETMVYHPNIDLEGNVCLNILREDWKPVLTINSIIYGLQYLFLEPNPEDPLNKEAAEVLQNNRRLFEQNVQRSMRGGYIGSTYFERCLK

Cullin-4B (Homo sapiens) = Cullin-4B (Homo sapiens) (UniProt Q13620); test: Inhibition of cullin4B neddylation in human KYSE-70 cells at 0.3 to 10 uM incubated for 24 hrs by Western blot analysis; format: cell-based; conditions: KYSE-70 cell line, dose 0.3-10 µM
Cullin-4B (Homo sapiens), sequence (Q13620 whole entry): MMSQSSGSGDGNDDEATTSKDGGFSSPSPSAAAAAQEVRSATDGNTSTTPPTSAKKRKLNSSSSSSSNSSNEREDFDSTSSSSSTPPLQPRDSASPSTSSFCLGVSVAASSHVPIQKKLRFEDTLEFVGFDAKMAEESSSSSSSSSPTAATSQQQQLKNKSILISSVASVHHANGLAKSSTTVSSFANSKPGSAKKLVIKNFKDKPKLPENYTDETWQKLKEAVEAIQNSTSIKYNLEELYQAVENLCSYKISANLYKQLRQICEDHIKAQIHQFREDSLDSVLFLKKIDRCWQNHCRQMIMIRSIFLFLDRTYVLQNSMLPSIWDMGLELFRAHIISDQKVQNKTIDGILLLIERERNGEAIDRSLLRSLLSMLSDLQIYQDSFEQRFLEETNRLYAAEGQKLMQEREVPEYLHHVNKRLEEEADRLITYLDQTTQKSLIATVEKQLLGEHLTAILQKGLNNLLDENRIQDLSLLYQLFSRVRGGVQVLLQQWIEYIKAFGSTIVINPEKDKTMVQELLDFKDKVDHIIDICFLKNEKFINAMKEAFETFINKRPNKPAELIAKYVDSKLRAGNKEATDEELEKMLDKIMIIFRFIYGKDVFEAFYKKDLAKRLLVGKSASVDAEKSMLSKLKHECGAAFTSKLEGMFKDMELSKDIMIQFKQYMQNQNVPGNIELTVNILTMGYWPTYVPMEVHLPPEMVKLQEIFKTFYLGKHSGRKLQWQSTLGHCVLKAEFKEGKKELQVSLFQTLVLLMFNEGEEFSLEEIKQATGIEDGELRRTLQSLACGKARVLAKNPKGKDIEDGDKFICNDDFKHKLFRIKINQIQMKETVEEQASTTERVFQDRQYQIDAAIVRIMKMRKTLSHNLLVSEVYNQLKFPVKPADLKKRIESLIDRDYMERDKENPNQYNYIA
Procedure, shortened: (§1)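 Cells in 6-well plates were exposed to compound for 24 h. MGC-803 were grown in DMEM and KYSE70 in RPMI 1640, both with 10% FBS at 37 °C and 5% CO2. Lysates were made in RIPA with protease inhibitors and quantified by BCA. 30 μg protein was run on 8% SDS-PAGE and blotted to nitrocellulose. Primary antibodies were applied overnight at 4 °C, then HRP secondaries, with ECL and film detection. GAPDH was the loading control. Run three times.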

[3] = biological target: CDK6/cyclin D3 (Homo sapiens) (UniProt P30281+Q00534); test: Inhibition of full length human CDK6/N-terminal GST fused human cyclinD3 expressed in baculovirus expression system using 5-FAMIPTSPITTTYFFFKKK-COOH as substrate at 10 uM incubated for 60 mins in presence of ATP relative to control
Procedure, shortened: (§2)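 CDK/cyclin complexes were assayed with 3 μM 5-FAM peptide substrate. ATP was 20 μM for CDK1, 30 μM for CDK2, 280 μM for CDK4, 800 μM for CDK6 and 10 μM for CDK9. Buffer was 50 mM HEPES pH 7.5, 0.0015% Brij-35, 10 mM MgCl2 and 2 mM DTT. Reactions ran 60 min at 28 °C and were stopped with EDTA. Caliper conversion values were converted to % inhibition.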

MGC-803 [4] = test: Induction of ROS generation in human MGC-803 cells at 3 uM incubated for 24 hrs by DCFH-DA staining based flow cytometry analysis (reference value: 2.2%); format: functional
KYSE-70 cell line = test: Inhibition of cullin3 neddylation in human KYSE-70 cells incubated for 24 hrs by Western blot analysis; format: cell-based; conditions: dose 0.3-10 µM; procedure, shortened: as §1
[5] = Metabolic stability in rat liver microsomes assessed as intrinsic clearance; format: ADME, Microsome; conditions: read-out: CLH
MGC-803 [6] = test: Induction of p21 accumulation in human MGC-803 cells incubated for 24 hrs by Western blot analysis; format: functional, cell-based; conditions: dose 1-10 µM; procedure, shortened: as §1
[7] = Metabolic stability in dog liver microsomes assessed as half life; format: ADME, Canis lupus familiaris, Microsome
Cullin-1 (Homo sapiens) = Cullin-1 (Homo sapiens) (UniProt Q13616); test: Inhibition of cullin1 neddylation in UBC/DCN1 overactivated human MGC-803 cells at 10 uM incubated for 24 hrs by Western blot analysis; format: cell-based; procedure, shortened: as §1
Cullin-1 (Homo sapiens), sequence (Q13616 whole entry): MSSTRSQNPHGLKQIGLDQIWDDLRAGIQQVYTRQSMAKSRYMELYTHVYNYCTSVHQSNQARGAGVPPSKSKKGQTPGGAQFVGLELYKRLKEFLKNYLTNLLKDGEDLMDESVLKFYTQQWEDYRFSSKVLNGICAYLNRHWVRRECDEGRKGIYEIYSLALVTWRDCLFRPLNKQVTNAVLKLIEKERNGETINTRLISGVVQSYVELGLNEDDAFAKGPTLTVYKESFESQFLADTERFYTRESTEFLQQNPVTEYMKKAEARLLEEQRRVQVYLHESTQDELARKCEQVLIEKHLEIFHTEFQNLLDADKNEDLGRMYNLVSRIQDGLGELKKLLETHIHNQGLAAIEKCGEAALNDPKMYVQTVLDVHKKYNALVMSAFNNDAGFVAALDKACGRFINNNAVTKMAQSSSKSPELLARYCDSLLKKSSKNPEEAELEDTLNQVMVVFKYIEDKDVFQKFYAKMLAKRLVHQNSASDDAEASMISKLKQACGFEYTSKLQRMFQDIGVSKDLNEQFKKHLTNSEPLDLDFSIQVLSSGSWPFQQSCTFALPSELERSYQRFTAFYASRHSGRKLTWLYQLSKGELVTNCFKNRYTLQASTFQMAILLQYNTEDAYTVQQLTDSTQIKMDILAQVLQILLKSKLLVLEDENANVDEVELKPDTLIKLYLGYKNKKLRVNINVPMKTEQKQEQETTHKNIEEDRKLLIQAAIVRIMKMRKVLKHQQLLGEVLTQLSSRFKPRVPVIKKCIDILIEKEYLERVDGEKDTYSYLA

KYSE-70 [8] = test: Induction of p27 accumulation in human KYSE-70 cells incubated for 24 hrs by Western blot analysis; format: functional, cell-based; conditions: dose 0.3-10 µM; procedure, shortened: as §1
[9] = Metabolic stability in dog liver microsomes assessed as intrinsic clearance; format: ADME, Canis lupus familiaris, Microsome; conditions: read-out: CLH
KYSE-70 [10] = test: Upregulation of NRF2 protein expression in human KYSE-70 cells incubated for 24 hrs by Western blot analysis; format: functional, cell-based; conditions: dose 0.3-10 µM
Procedure, shortened: (§3)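 Cells were grown at 37 °C in 5% CO2 with 10% FBS, MGC-803 in DMEM and KYSE70 in RPMI 1640. They were exposed to the indicated compound concentrations for 24 h, then lysed in RIPA with protease inhibitors and quantified by BCA. 30 μg of protein was run on 8% SDS-PAGE and blotted to nitrocellulose. Primary antibody was applied overnight at 4 °C, with HRP secondary and ECL film detection. GAPDH served as the loading control; the experiment was done three times.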

MGC-803 [11] = test: Upregulation of NRF2 protein expression in human MGC-803 cells incubated for 24 hrs by Western blot analysis; format: functional, cell-based; conditions: dose 1-10 µM; procedure, shortened: as §3
[12] = biological target: DCN1-like protein 1/NEDD8-conjugating enzyme Ubc12 (Homo sapiens) (UniProt Q96GG9+P61081); conditions: dose 500.0 nM, time 1.0 hrs
DCN1-like protein 1/NEDD8-conjugating enzyme Ubc12 (Homo sapiens), sequence (P61081 whole entry, looked up): as the sequence (P61081 whole entry, further chain, the tested form may be a part) above
DCN1-like protein 1/NEDD8-conjugating enzyme Ubc12 (Homo sapiens), sequence (Q96GG9 whole entry, looked up): as the sequence (Q96GG9 whole entry, the tested form may be a part) above

MGC-803 [13] = test: Induction of ROS generation in human MGC-803 cells at 1 uM incubated for 24 hrs by DCFH-DA staining based flow cytometry analysis (reference value: 2.2%); format: functional
[14] = tested on: Epidermal growth factor receptor (Homo sapiens), P00533 [L858R]; test: Inhibition of human EGFR L858R mutant (669 to 1210 residues) expressed in Sf21 insect cells using 5-FAM-EEPLYWSFPAKKK-CONH2 as substrate at 10 uM incubated for 30 mins relative to control
Epidermal growth factor receptor (Homo sapiens), P00533 [L858R], sequence (P00533 whole entry L858R, the tested form may be a part): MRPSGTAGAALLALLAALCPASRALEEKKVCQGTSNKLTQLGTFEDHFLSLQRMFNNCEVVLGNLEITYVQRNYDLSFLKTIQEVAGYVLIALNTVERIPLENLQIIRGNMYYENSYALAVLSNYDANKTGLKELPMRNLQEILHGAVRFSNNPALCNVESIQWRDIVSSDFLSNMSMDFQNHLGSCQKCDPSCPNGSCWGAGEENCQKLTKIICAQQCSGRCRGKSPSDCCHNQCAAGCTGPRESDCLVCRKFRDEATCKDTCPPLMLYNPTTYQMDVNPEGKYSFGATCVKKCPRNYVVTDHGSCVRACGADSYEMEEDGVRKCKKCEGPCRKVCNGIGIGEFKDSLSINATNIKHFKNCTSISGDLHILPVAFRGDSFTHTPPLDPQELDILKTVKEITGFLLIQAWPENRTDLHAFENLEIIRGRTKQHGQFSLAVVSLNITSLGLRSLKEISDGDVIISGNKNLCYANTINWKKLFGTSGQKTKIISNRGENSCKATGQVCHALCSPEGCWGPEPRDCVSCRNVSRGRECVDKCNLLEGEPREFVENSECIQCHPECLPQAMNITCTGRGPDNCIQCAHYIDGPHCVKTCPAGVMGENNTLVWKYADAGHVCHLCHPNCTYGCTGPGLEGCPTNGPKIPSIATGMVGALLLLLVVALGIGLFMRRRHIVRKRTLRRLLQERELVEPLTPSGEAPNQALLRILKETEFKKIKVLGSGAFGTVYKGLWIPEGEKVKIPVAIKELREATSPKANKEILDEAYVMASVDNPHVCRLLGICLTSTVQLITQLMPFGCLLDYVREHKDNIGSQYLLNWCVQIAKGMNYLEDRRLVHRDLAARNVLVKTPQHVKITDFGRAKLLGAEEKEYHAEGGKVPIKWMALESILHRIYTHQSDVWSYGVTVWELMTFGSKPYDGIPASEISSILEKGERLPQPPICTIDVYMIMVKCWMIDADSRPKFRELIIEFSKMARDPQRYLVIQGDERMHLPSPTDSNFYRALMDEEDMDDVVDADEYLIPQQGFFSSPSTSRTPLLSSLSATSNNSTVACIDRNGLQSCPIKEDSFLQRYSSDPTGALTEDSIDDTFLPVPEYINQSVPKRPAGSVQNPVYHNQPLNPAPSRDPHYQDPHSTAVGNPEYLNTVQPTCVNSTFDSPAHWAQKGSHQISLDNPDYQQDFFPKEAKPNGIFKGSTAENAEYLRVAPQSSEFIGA

[15] = biological target: CDK2/Cyclin A2 (Homo sapiens) (UniProt P24941+P20248); test: Inhibition of GST-tagged human CDK2/Cyclin A2 expressed in baculovirus infected Sf9 cells using 5-FAM-QSPKKG-CONH2 as substrate at 10 uM incubated for 60 mins in presence of ATP relative to control; procedure, shortened: as §2
[16] = biological target: CDK4/Cyclin D3 (Homo sapiens) (UniProt P11802+P30281); test: Inhibition of full length human CDK4/N-terminal GST fused human cyclinD3 expressed in baculovirus expression system using 5-FAMIPTSPITTTYFFFKKK-COOH as substrate at 10 uM incubated for 60 mins in presence of ATP relative to control; procedure, shortened: as §2
MGC-803 [17] = test: Inhibition of cullin2 neddylation in UBC/DCN1 overactivated human MGC-803 cells at 0.3 to 10 uM incubated for 24 hrs by Western blot analysis; format: cell-based; conditions: dose 0.3-10 µM; procedure, shortened: as §1

- CLint scaled [1]: > 348 mL/min/kg
- IC50 [2]: 11 nM
- inhibition (Cullin-4B (Homo sapiens)): inactive
- inhibition [3]: 21.8%
- CLint scaled [5]: 497 mL/min/kg
- half-life [7]: < 5 min
- inhibition (Cullin-1 (Homo sapiens)): Active
- CLint scaled [9]: 691 mL/min/kg
- inhibition [12]: Active
- inhibition [14]: -0.6%
- inhibition [15]: 20.5%
- inhibition [16]: 4.8%
Compound: Cc1cc(Sc2nnnn2CCN(C)C)n2nc(SCc3ccc(Cl)cc3)nc2n1.Cl
- Activity (MGC-803 [4]): 2.6%
- inhibition (KYSE-70 cell line): Dose-Dependent Effect
- Activity (MGC-803 [6]): Dose-Dependent Effect
- Activity (KYSE-70 [8]): Dose-Dependent Effect
- Activity (KYSE-70 [10]): Dose-Dependent Effect
- Activity (MGC-803 [11]): Dose-Dependent Effect
- Activity (MGC-803 [13]): 3.8%
- inhibition (MGC-803 [17]): inactive
